Assay results: ChEMBL document CHEMBL1142125, “Bioactive lignans from Peperomia duclouxii” (J Nat Prod, 2007)
Values after ≈ are worked out from the molar mass of the structure shown.

Tests used:
WI-38 = assay: Growth inhibition of human WI38 cells; assay type: functional, cell-based
In short: (§1)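 Growth inhibition assays. WI-38 cells were kept in Eagle's MEM and VA-13 cells in RITC 80-7, both with 10% (v/v) FBS and 80 µg/mL kanamycin. HepG2 cells were kept in D-MEM with 10% (v/v) FBS and 80 µg/mL kanamycin. IC50 is the concentration giving 50% growth inhibition.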

HepG2 = assay: Growth inhibition of human HepG2 cells; assay type: functional, cell-based; in short: as §1
WI-38 VA13 = assay: Growth inhibition of human VA13 cells; assay type: functional, cell-based; in short: as §1
A549 [1] = assay: Inhibition of IL-1-alpha-induced ICAM1 in human A549 cells; assay type: functional, cell-based
In short: (§2)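 ICAM-1 induction assay. Human A549 cells were grown in RPMI 1640 with heat-inactivated 10% FBS, penicillin G and streptomycin. Cells were stimulated with recombinant IL-1α or TNF-α. Cell-surface ICAM-1 was detected with mouse anti-human ICAM-1 antibody C167 plus a peroxidase-conjugated goat anti-mouse IgG, and an IC50 was derived.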

A549 [2] = assay: Inhibition of TNF-alpha-induced ICAM1 in human A549 cells; assay type: functional, cell-based; in short: as §2
A549 [3] = assay: Cytotoxicity against human A549 cells by MTT assay; assay type: cell-based
In short: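 Cell viability was measured by MTT assay in human A549 cells grown in RPMI 1640 with heat-inactivated 10% FBS, penicillin G and streptomycin. This was done alongside the IL-1α/TNF-α-stimulated ICAM-1 induction assay, and an IC50 was derived.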

[4] = Effect on calcein accumulation in human multidrug-resistant 2780AD cells at 25 ug/mL relative to verapamil; assay type: functional, A2780 ADR
In short: (§3)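 Calcein accumulation assay. Multidrug-resistant human ovarian cancer 2780AD (AD10) cells were grown in RPMI-1640 with 10% (v/v) FBS and 80 µg/mL kanamycin. Calcein formed from calcein AM by endogenous esterase served as the efflux probe. Cells were tested at 0.25, 2.5 and 25 µg/mL. Read-out was fluorescence per well, as the mean of triplicates, expressed relative to the untreated control or to the verapamil positive control.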

[5] = Effect on calcein accumulation in human multidrug-resistant 2780AD cells at 2.5 ug/mL relative to verapamil; assay type: functional, A2780 ADR; in short: as §3
[6] = Effect on calcein accumulation in human multidrug-resistant 2780AD cells at 2.5 ug/mL relative to control; assay type: functional, A2780 ADR; in short: as §3
[7] = Effect on calcein accumulation in human multidrug-resistant 2780AD cells at 25 ug/mL relative to control; assay type: functional, A2780 ADR; in short: as §3
[8] = Effect on calcein accumulation in human multidrug-resistant 2780AD cells at 0.25 ug/mL relative to verapamil; assay type: functional, A2780 ADR; in short: as §3
[9] = Effect on calcein accumulation in human multidrug-resistant 2780AD cells at 0.25 ug/mL relative to control; assay type: functional, A2780 ADR; in short: as §3

SMILES | IC50 (HepG2) [µg/mL] | IC50 (A549 [1]) [µM] | IC50 (A549 [2]) [µM] | IC50 (WI-38) [µg/mL] | IC50 (WI-38 VA13) [µg/mL] | IC50 (A549 [3]) [µM] | Activity [4] [%] | Activity [5] [%] | Activity [6] [%] | Activity [7] [%] | Activity [8] [%] | Activity [9] [%]
COc1cc([C@@H]2c3c(cc4c(c3OC)OCO4)C[C@H](COC(C)=O)[C@@H]2COC(C)=O)cc(OC)c1O | 74.4 (≈ 148 µM) | 107 | 13.4 | 41.3 (≈ 82.2 µM) | 62.4 (≈ 124 µM) | > 316 |  |  |  |  |  | 
COc1cccc2c1C(=O)c1c(O)c3c(c(O)c1C2=O)C[C@@](O)(C(=O)CO)C[C@@H]3O[C@H]1C[C@H](N)[C@H](O)[C@H](C)O1 [DOXORUBICIN] | 0.48 (≈ 0.883 µM) |  |  | 0.76 (≈ 1.4 µM) | 0.08 (≈ 0.147 µM) |  |  |  |  |  |  | 
COc1cc(C[C@H]2CO[C@H](c3cc(OC)c4c(c3)OCO4)[C@H]2CO)cc2c1OCO2 | 72 (≈ 173 µM) |  |  | 74.3 (≈ 178 µM) | 99.1 (≈ 238 µM) |  |  |  |  |  |  | 
CC(=O)O[C@H]1C(=O)[C@@]2(C)[C@H]([C@H](OC(=O)c3ccccc3)[C@]3(O)C[C@H](OC(=O)[C@H](O)[C@@H](NC(=O)c4ccccc4)c4ccccc4)C(C)=C1C3(C)C)[C@]1(OC(C)=O)CO[C@@H]1C[C@@H]2O [PACLITAXEL] | 0.05 (≈ 0.0586 µM) |  |  | 0.02 (≈ 0.0234 µM) | 0.01 (≈ 0.0117 µM) |  |  |  |  |  |  | 
COc1ccc(CCN(C)CCCC(C#N)(c2ccc(OC)c(OC)c2)C(C)C)cc1OC (configuration not stated) [VERAPAMIL] |  |  |  |  |  |  | 100 | 100 | 114 | 145 | 100 | 99
COc1cc([C@H]2OC[C@@H]3C(=O)OC[C@@H]32)cc(OC)c1OC [ZHEPIRESINOL] | 60.2 (≈ 205 µM) |  |  | 57.7 (≈ 196 µM) | 50.7 (≈ 172 µM) |  |  |  |  |  |  | 

More lines, main results first:

IC50 (HepG2) [µg/mL] | IC50 (A549 [1]) [µM] | IC50 (A549 [2]) [µM] | SMILES | IC50 (WI-38) [µg/mL] | IC50 (WI-38 VA13) [µg/mL] | IC50 (A549 [3]) [µM] | Activity [4] [%] | Activity [5] [%] | Activity [6] [%] | Activity [7] [%] | Activity [8] [%] | Activity [9] [%]
> 100 |  |  | COc1cc([C@H]2OC[C@H]3[C@@H]2CO[C@@H]3c2ccc3c(c2)OCO3)cc(OC)c1O | > 100 | > 100 |  |  |  |  |  |  | 
84.7 (≈ 218 µM) |  |  | COc1cc([C@H]2OC[C@@H]3C(c4cc(OC)c(O)c(OC)c4)OC[C@H]23)ccc1O (some centres not stated) [MEDIORESINOL] | 76.9 (≈ 198 µM) | > 100 |  |  |  |  |  |  | 
13.2 (≈ 32.8 µM) |  |  | COc1cc([C@@H]2OC[C@@H]3[C@H]2CO[C@H]3c2cc(OC)c3c(c2)OCO3)cc(O)c1O | 49.8 (≈ 124 µM) | 5.3 (≈ 13.2 µM) |  | 117 | 92 | 105 | 169 | 103 | 101
> 100 |  |  | COc1cc([C@@H]2OC[C@@H]3[C@H]2CO[C@H]3c2cc(OC)c3c(c2)OCO3)cc(OC)c1O | 96.6 (≈ 232 µM) | > 100 |  |  |  |  |  |  | 
